Columns and labels:
[1] = biological target: Amyloid-beta precursor protein (Homo sapiens, UniProt P05067); assay: Displacement of [125I]IMPY from beta-amyloid plaques in Alzheimer's disease patient brain homogenate; format: tissue-based
[2] = Biodistribution in NMRI mouse urine at 3.7 MBq/mL, iv after 2 mins by gamma counting; format: ADME, organism-based; conditions: in vivo
How it was run: (§1)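 Male NMRI mice (30-40 g) anaesthetised with 0.1 mL ip Hypnorm (fentanyl citrate 63 µg/mL, fluanisone 2 mg/mL). Each received 0.1 mL of HPLC-purified 18F tracer, diluted in 0.9% NaCl to 3.7 MBq/mL (ethanol ≤10%, THF ≤0.02%), via tail vein. Killed by decapitation at 2 or 60 min; blood and organs weighed and γ-counted. Background-corrected, expressed as %ID or %ID/g.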

[3] = Biodistribution in NMRI mouse urine at 3.7 MBq/mL, iv after 60 mins by gamma counting; format: ADME, organism-based; conditions: in vivo, 1 h; how it was run: as §1
Kidney [4] = assay: Biodistribution in NMRI mouse kidney at 3.7 MBq/mL, iv after 2 mins by gamma counting; format: ADME, organism-based; conditions: in vivo; how it was run: as §1
Kidney [5] = assay: Biodistribution in NMRI mouse kidney at 3.7 MBq/mL, iv after 60 mins by gamma counting; format: ADME, organism-based; conditions: in vivo, 1 h; how it was run: as §1
Kidney [6] = assay: Biodistribution in NMRI mouse kidney assessed per gram of tissue at 3.7 MBq/mL, iv after 2 mins by gamma counting; format: ADME, organism-based; conditions: in vivo; how it was run: as §1
Kidney [7] = assay: Biodistribution in NMRI mouse kidney assessed per gram of tissue at 3.7 MBq/mL, iv after 60 mins by gamma counting; format: ADME, organism-based; conditions: in vivo, 1 h; how it was run: as §1
Liver [8] = assay: Biodistribution in NMRI mouse liver at 3.7 MBq/mL, iv after 2 mins by gamma counting; format: ADME, organism-based; conditions: in vivo; how it was run: as §1
Liver [9] = assay: Biodistribution in NMRI mouse liver at 3.7 MBq/mL, iv after 60 mins by gamma counting; format: ADME, organism-based; conditions: in vivo, 1 h; how it was run: as §1
Liver [10] = assay: Biodistribution in NMRI mouse liver assessed per gram of tissue at 3.7 MBq/mL, iv after 2 mins by gamma counting; format: ADME, organism-based; conditions: in vivo; how it was run: as §1
Liver [11] = assay: Biodistribution in NMRI mouse liver assessed per gram of tissue at 3.7 MBq/mL, iv after 60 mins by gamma counting; format: ADME, organism-based; conditions: in vivo, 1 h; how it was run: as §1
[12] = Biodistribution in NMRI mouse spleen/pancreas at 3.7 MBq/mL, iv after 2 mins by gamma counting; format: ADME, organism-based; conditions: in vivo; how it was run: as §1
[13] = Biodistribution in NMRI mouse spleen/pancreas at 3.7 MBq/mL, iv after 60 mins by gamma counting; format: ADME, organism-based; conditions: in vivo, 1 h; how it was run: as §1
[14] = Biodistribution in NMRI mouse spleen/pancreas assessed per gram of tissue at 3.7 MBq/mL, iv after 2 mins by gamma counting; format: ADME, organism-based; conditions: in vivo; how it was run: as §1
[15] = Biodistribution in NMRI mouse spleen/pancreas assessed per gram of tissue at 3.7 MBq/mL, iv after 60 mins by gamma counting; format: ADME, organism-based; conditions: in vivo, 1 h; how it was run: as §1
Lung [16] = assay: Biodistribution in NMRI mouse lung at 3.7 MBq/mL, iv after 2 mins by gamma counting; format: ADME, organism-based; conditions: in vivo
Lung [17] = assay: Biodistribution in NMRI mouse lung at 3.7 MBq/mL, iv after 60 mins by gamma counting; format: ADME, organism-based; conditions: in vivo, 1 h; how it was run: as §1
Lung [18] = assay: Biodistribution in NMRI mouse lung assessed per gram of tissue at 3.7 MBq/mL, iv after 2 mins by gamma counting; format: ADME, organism-based; conditions: in vivo; how it was run: as §1
Lung [19] = assay: Biodistribution in NMRI mouse lung assessed per gram of tissue at 3.7 MBq/mL, iv after 60 mins by gamma counting; format: ADME, organism-based; conditions: in vivo, 1 h; how it was run: as §1
Heart [20] = assay: Biodistribution in NMRI mouse heart at 3.7 MBq/mL, iv after 2 mins by gamma counting; format: ADME, organism-based; conditions: in vivo; how it was run: as §1
Heart [21] = assay: Biodistribution in NMRI mouse heart at 3.7 MBq/mL, iv after 60 mins by gamma counting; format: ADME, organism-based; conditions: in vivo, 1 h; how it was run: as §1
Heart [22] = assay: Biodistribution in NMRI mouse heart assessed per gram of tissue at 3.7 MBq/mL, iv after 2 mins by gamma counting; format: ADME, organism-based; conditions: in vivo; how it was run: as §1
Heart [23] = assay: Biodistribution in NMRI mouse heart assessed per gram of tissue at 3.7 MBq/mL, iv after 60 mins by gamma counting; format: ADME, organism-based; conditions: in vivo, 1 h; how it was run: as §1
Intestine [24] = assay: Biodistribution in NMRI mouse intestine at 3.7 MBq/mL, iv after 2 mins by gamma counting; format: ADME, organism-based; conditions: in vivo; how it was run: as §1
Intestine [25] = assay: Biodistribution in NMRI mouse intestine at 3.7 MBq/mL, iv after 60 mins by gamma counting; format: ADME, organism-based; conditions: in vivo, 1 h; how it was run: as §1
Stomach [26] = assay: Biodistribution in NMRI mouse stomach at 3.7 MBq/mL, iv after 2 mins by gamma counting; format: ADME, organism-based; conditions: in vivo; how it was run: as §1
Stomach [27] = assay: Biodistribution in NMRI mouse stomach at 3.7 MBq/mL, iv after 60 mins by gamma counting; format: ADME, organism-based; conditions: in vivo, 1 h; how it was run: as §1
[28] = Biodistribution in NMRI mouse cerebrum at 3.7 MBq/mL, iv after 2 mins by gamma counting; format: ADME, organism-based; conditions: in vivo; how it was run: as §1
[29] = Biodistribution in NMRI mouse cerebrum at 3.7 MBq/mL, iv after 60 mins by gamma counting; format: ADME, organism-based; conditions: in vivo, 1 h; how it was run: as §1
[30] = Biodistribution in NMRI mouse cerebrum assessed per gram of tissue at 3.7 MBq/mL, iv after 2 mins by gamma counting; format: ADME, organism-based; conditions: in vivo; how it was run: as §1
[31] = Biodistribution in NMRI mouse cerebrum assessed per gram of tissue at 3.7 MBq/mL, iv after 60 mins by gamma counting; format: ADME, organism-based; conditions: in vivo, 1 h; how it was run: as §1
Cerebellum [32] = assay: Biodistribution in NMRI mouse cerebellum at 3.7 MBq/mL, iv after 2 mins by gamma counting; format: ADME, organism-based; conditions: in vivo; how it was run: as §1
Cerebellum [33] = assay: Biodistribution in NMRI mouse cerebellum at 3.7 MBq/mL, iv after 60 mins by gamma counting; format: ADME, organism-based; conditions: in vivo, 1 h; how it was run: as §1
Cerebellum [34] = assay: Biodistribution in NMRI mouse cerebellum assessed per gram of tissue at 3.7 MBq/mL, iv after 2 mins by gamma counting; format: ADME, organism-based; conditions: in vivo; how it was run: as §1
Cerebellum [35] = assay: Biodistribution in NMRI mouse cerebellum assessed per gram of tissue at 3.7 MBq/mL, iv after 60 mins by gamma counting; format: ADME, organism-based; conditions: in vivo, 1 h; how it was run: as §1
Blood [36] = assay: Biodistribution in NMRI mouse blood at 3.7 MBq/mL, iv after 2 mins by gamma counting; format: ADME, organism-based; conditions: in vivo; how it was run: as §1
Blood [37] = assay: Biodistribution in NMRI mouse blood at 3.7 MBq/mL, iv after 60 mins by gamma counting; format: ADME, organism-based; conditions: in vivo, 1 h; how it was run: as §1
Blood [38] = assay: Biodistribution in NMRI mouse blood assessed per gram of tissue at 3.7 MBq/mL, iv after 2 mins by gamma counting; format: ADME, organism-based; conditions: in vivo; how it was run: as §1
Blood [39] = assay: Biodistribution in NMRI mouse blood assessed per gram of tissue at 3.7 MBq/mL, iv after 60 mins by gamma counting; format: ADME, organism-based; conditions: in vivo, 1 h; how it was run: as §1

Sequence of Amyloid-beta precursor protein (P05067 whole entry): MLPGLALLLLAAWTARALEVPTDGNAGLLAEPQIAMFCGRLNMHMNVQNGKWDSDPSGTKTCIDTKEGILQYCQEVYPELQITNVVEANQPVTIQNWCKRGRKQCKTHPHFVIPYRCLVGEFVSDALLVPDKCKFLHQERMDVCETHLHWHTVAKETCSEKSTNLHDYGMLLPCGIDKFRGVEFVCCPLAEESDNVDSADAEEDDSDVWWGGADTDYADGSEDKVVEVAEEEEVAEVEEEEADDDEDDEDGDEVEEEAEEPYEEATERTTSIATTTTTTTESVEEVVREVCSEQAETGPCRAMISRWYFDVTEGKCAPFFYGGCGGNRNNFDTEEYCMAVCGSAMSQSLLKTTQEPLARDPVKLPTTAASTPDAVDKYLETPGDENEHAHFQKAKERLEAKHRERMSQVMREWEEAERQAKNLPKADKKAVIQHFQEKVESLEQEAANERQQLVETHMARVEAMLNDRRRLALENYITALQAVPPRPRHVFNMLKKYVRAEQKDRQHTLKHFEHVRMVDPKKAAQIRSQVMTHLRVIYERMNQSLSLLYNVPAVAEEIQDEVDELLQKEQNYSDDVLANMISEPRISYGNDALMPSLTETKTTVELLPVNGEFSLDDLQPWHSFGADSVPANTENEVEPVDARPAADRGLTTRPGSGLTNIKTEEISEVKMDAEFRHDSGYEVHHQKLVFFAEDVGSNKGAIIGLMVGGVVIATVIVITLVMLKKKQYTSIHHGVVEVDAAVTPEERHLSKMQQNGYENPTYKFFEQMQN

Row | Ki [1] | Drug uptake [2] | Drug uptake [3] | Drug uptake (Kidney [4]) | Drug uptake (Kidney [5]) | Drug uptake (Kidney [6]) | Drug uptake (Kidney [7]) | Drug uptake (Liver [8]) | Drug uptake (Liver [9]) | Drug uptake (Liver [10]) | Drug uptake (Liver [11]) | Drug uptake [12] | Drug uptake [13] | Drug uptake [14] | Drug uptake [15] | Drug uptake (Lung [16]) | Drug uptake (Lung [17]) | Drug uptake (Lung [18]) | Drug uptake (Lung [19]) | Drug uptake (Heart [20]) | SMILES | other results
1 | 0.0225 µM | – | – | – | – | – | – | – | – | – | – | – | – | – | – | – | – | – | – | – | Oc1ccc2nc(-c3ccc(F)cc3)sc2c1 | –
2 | 0.0022 µM | – | – | – | – | – | – | – | – | – | – | – | – | – | – | – | – | – | – | – | COc1ccc2nc(-c3ccc(F)cc3)sc2c1 | –
3 | – | 0.2 %ID | 24.4 %ID | 10.3 %ID | 4.8 %ID | 19.9 % ID/g | 9.1 % ID/g | 15.6 %ID | 9.8 %ID | 7.9 % ID/g | 5 % ID/g | 0.6 %ID | 0.1 %ID | 4.7 % ID/g | 0.7 % ID/g | 0.9 %ID | 0.3 %ID | 3.6 % ID/g | 1.3 % ID/g | 0.6 %ID | [11CH3]Nc1ccc(-c2nc3ccc(O)cc3s2)cc1 [PITTSBURGH COMPOUND B] | Drug uptake (Heart [21]): 0.3 %ID; Drug uptake (Heart [22]): 4.2 % ID/g; Drug uptake (Heart [23]): 2.1 % ID/g; Drug uptake (Intestine [24]): 12 %ID; Drug uptake (Intestine [25]): 42.5 %ID; Drug uptake (Stomach [26]): 1.1 %ID; Drug uptake (Stomach [27]): 0.3 %ID; Drug uptake [28]: 1.08 %ID; Drug uptake [29]: 0.18 %ID; Drug uptake [30]: 3.6 % ID/g; Drug uptake [31]: 0.6 % ID/g; Drug uptake (Cerebellum [32]): 0.17 %ID; Drug uptake (Cerebellum [33]): 0.03 %ID; Drug uptake (Cerebellum [34]): 1.6 % ID/g; Drug uptake (Cerebellum [35]): 0.31 % ID/g; Drug uptake (Blood [36]): 7.9 %ID; Drug uptake (Blood [37]): 2.7 %ID; Drug uptake (Blood [38]): 3.1 % ID/g; Drug uptake (Blood [39]): 1.1 % ID/g
4 | – | 0.1 %ID | 11.3 %ID | 7 %ID | 5.9 %ID | 12.6 % ID/g | 11.8 % ID/g | 28.1 %ID | 24.6 %ID | 13.3 % ID/g | 11.9 % ID/g | 1.2 %ID | 0.5 %ID | 4 % ID/g | 1.8 % ID/g | 7.6 %ID | 1.5 %ID | 28.1 % ID/g | 5.5 % ID/g | 0.9 %ID | Oc1ccc2nc(-c3ccc([18F])cc3)sc2c1 | Drug uptake (Heart [21]): 0.1 %ID; Drug uptake (Heart [22]): 5.8 % ID/g; Drug uptake (Heart [23]): 1.3 % ID/g; Drug uptake (Intestine [24]): 7.1 %ID; Drug uptake (Intestine [25]): 36.7 %ID; Drug uptake (Stomach [26]): 1.1 %ID; Drug uptake (Stomach [27]): 0.5 %ID; Drug uptake [28]: 1.35 %ID; Drug uptake [29]: 0.16 %ID; Drug uptake [30]: 4.7 % ID/g; Drug uptake [31]: 0.57 % ID/g; Drug uptake (Cerebellum [32]): 0.55 %ID; Drug uptake (Cerebellum [33]): 0.08 %ID; Drug uptake (Cerebellum [34]): 5.13 % ID/g; Drug uptake (Cerebellum [35]): 0.76 % ID/g; Drug uptake (Blood [36]): 10 %ID; Drug uptake (Blood [37]): 3.3 %ID; Drug uptake (Blood [38]): 4 % ID/g; Drug uptake (Blood [39]): 1.3 % ID/g

From ChEMBL document CHEMBL1140929, “Synthesis and evaluation of 18F-labeled 2-phenylbenzothiazoles as positron emission tomography imaging agents for amyloid plaques in Alzheimer's disease” (J Med Chem, 2009)
